The source of these data is article PMC2743929 (Cell calcium, 2009).

What is called Kd is a measure of binding affinity in units of concentration.

Test [1] concerns ASI(+)RyR1-expressing dyspedic myotubes. Kind of test: Intracellular Ca2+ measurement. The test is classed as cell-based, mice. Particulars: 500μM, 45s application (Fig. 2). A digest of the protocol:
(§1)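 RyR1-null mouse myotubes in primary culture; nuclear cDNA injection where applicable, expressing cells marked by co-injected cherry red cDNA (0.005μg/μl). Loaded 25min at room temperature with 5μM fura-FF AM in HEPES Ringer's, pH7.4. Ratio 340/380nm (510nm emission) every 350ms. Sequence: 500μM 4-cmc for 45s, 60s wash, zero-Ca²⁺ ICE for 120s, then 10mM Ca²⁺ plus 10μM ionomycin. Peak responses compared by ANOVA/Dunnett's test.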

Test [2] deals with non-expressing dyspedic (RyR1-null) myotubes. The experiment in a line: Intracellular Ca2+ measurement. Particulars: 500μM (Fig. 2B). The test is classed as cell-based, mice. A digest of the protocol: as §1
Test [3] deals with ASI(-)RyR1-expressing dyspedic myotubes. Kind of test: Intracellular Ca2+ measurement. The test is classed as cell-based, mice. Particulars: 500μM, 45s application (Fig. 2). A digest of the protocol: as §1
The test system of test [4] is native skeletal muscle RyR1. The experiment in a line: [3H]ryanodine binding to SR vesicles. It is filed as biochemical. Particulars: for Ryanodine binding: mean ±SEM, SEM.
For test [5] the following is noted: low to moderate affinity Ca2+ dye; stated property, no reference given; cited from earlier work.
In test [6] the test system is native skeletal muscle RyR1. Kind of test: Ca2+ release from SR vesicles. It is filed as biochemical. The procedure, abridged: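 SR vesicles in 100mM KH₂PO₄ (pH7), 4mM MgCl₂, 1mM Na₂ATP, 0.5mM antipyrylazo III; extravesicular Ca²⁺ followed as OD at 710nm. Additions in sequence: 1μM thapsigargin, then peptide, then 5μM ruthenium red, then 1.5μg/ml A23187. n=3; paired or unpaired Student's t-test, P<0.05.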

The test system of test [7] is native RyR1. The experiment in a line: Single channel recording in lipid bilayers. The test is classed as biochemical. Particulars: for effect on RyR1 channel activity (open probability), in words: n=3 (Fig. 6). The procedure, abridged: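 Native RyR1 vesicles fused into lipid bilayers. After incorporation, cis contained 230mM CsCH₃O₃S, 20mM CsCl, 10mM TES, 500mM mannitol, 100μM free Ca²⁺, pH7.4; trans was made symmetrical at 230mM CsCH₃O₃S. Potential alternated between -40 and +40mV every 30s. Open probability from one to two 30s periods, with threshold ~20% of maximal conductance. Control, then 100μM peptide; n=3.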

[8] abbreviates: substance alone, 10μM Ca2+, versus control, n=3 (Fig. 5A, 7).

For `Cc1cc(O)ccc1Cl` [4-cmc, 4-chloro-m-cresol], the figures for the “effect on intracellular Ca2+, in words” value in test [1], in test [2] and in test [3] were “rapid increase”, “not in non-expressing dyspedic myotubes” and “rapid increase”, respectively.

Turning to `Cn1c(=O)c2c(ncn2C)n(C)c1=O` [Caffeine, caffeine, reference compound], the “effect on [3H]ryanodine binding, in words” value in test [4] (setting [8]) was “significantly increases”.

In the case of `CC(=O)OCOC(=O)CN(CC(=O)OCOC(C)=O)c1cc2oc(-c3ncc(C(=O)OCOC(C)=O)o3)cc2cc1OCCOc1c(N(CC(=O)OCOC(C)=O)CC(=O)OCOC(C)=O)ccc(F)c1F` [fura-FF], the equilibrium dissociation constant (Kd) in test [5] is 5.5 µM.

As to “^3471TADSKSKMAK-----------SGGSDQERTAAKLRG^3500 [ASI(mutant)]”, the “effect on Ca2+ release from SR vesicles, in words” value in test [6] (10μM peptide, n=3 (Fig. 5E)) is “did not increase”. For the same compound, the “effect on initial Ca2+ release from SR vesicles, in words” value in test [6] (100μM peptide, n=3 (Fig. 5C-E)) was “small increase”. The “effect on channel activity, in words” value in test [7] (data not shown) is “no effect”. Moreover, the “effect on [3H]ryanodine binding, in words” value in test [4] (setting [8]) is recorded as “only marginally increased”.

As to “^3471TADSKSKMAK-----------SGGSDQERTKKKRRG^3500 [ASI(-)]”, the “effect on Ca2+ release from SR vesicles, in words” value in test [6] (initial rate, peptide minus thapsigargin, n=3 (Fig. 5B&E)) is listed as “significantly increased”. Further, the “effect on RyR1 channel activity (open probability), in words” value was “significant inhibition” in test [7] (+40mV, 100μM peptide) and “significant activation” in test [7] (-40mV). In addition, the “effect on [3H]ryanodine binding if channels first activated by 100μM peptide A, in words” value in test [4] (10μM Ca2+, competition (Fig. 7A&B)) is on record as “failed to significantly increase”. Further, in test [4] (10μM caffeine plus 100μM peptide, 10μM Ca2+ (Fig. 7C)), the “[3H]ryanodine binding achievable” value is given as greater than 250 % control. Moreover, the “effect on [3H]ryanodine binding, in words” value in test [4] (100μM peptide, [Ca2+] ≥10μM, n=3 (Fig. 8A)) is reported as “significantly increased”; in test [4] (setting [8]) it was “significantly increased”. The Ryanodine binding in test [4] (500μM ASI(-) plus 100μM DP4) is reported as 339±32 % control; in test [4] (500μM peptide alone, SR vesicles, 37°C, 15nM [3H]ryanodine), 190±1 % of control.
